Measurements as given in ChEMBL document CHEMBL1773039, “Structure-Activity Study of Dihydrocinnamic Acids and Discovery of the Potent FFA1 (GPR40) Agonist TUG-469” (ACS Med Chem Lett, 2010).
Calls of active or inactive are those of the source. No cut-off for these calls is given here.

Assays:
[1] = molecular target: T1, Free fatty acid receptor 1 (Homo sapiens, UniProt O14842); experiment: Agonist activity at human FFA1 transfected in 1321N1 cells assessed as calcium mobilization by microplate assay relative to 10 uM TUG-20; assay type: functional, cell-based
T1 sequence (O14842 whole entry): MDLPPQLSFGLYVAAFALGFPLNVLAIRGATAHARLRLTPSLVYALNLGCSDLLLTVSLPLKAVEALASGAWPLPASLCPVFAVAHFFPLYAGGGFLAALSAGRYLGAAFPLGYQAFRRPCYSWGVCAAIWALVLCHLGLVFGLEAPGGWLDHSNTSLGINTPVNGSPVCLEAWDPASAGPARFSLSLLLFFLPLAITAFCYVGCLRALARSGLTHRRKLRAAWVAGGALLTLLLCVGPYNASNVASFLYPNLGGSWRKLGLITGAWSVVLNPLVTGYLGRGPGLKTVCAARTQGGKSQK
How it was run: (§1)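 Calcium mobilization in hFFA1-expressing cells was measured as full concentration-response curves and reported as pEC50. Efficacy is % of the response to 10 μM of the reference agonist.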

[2] = molecular target: T1, Free fatty acid receptor 1; experiment: Agonist activity at human FFA1 transfected in 1321N1 cells assessed as calcium mobilization by microplate assay; assay type: functional, cell-based; how it was run: as §1
[3] = species on record: Homo sapiens; experiment: Selectivity for human FFA1 over human PPARgamma
[4] = molecular target: Free fatty acid receptor 3 (Homo sapiens) (UniProt O14843); experiment: Agonist activity at human GPR41 in HEK293 cells
Chain of Free fatty acid receptor 3 (Homo sapiens) (O14843 whole entry, looked up): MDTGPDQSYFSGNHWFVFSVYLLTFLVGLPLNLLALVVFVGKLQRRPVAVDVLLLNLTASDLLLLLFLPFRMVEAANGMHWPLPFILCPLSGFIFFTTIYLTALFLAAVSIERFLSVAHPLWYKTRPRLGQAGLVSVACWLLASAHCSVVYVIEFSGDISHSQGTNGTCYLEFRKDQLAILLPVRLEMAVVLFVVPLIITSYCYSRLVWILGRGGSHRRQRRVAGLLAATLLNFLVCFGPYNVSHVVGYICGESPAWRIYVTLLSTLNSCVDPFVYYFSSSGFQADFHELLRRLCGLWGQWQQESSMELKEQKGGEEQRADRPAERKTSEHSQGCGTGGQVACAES

[5] = Cytotoxicity in mouse embryo fibroblasts at 100 uM; assay type: cell-based; conditions: fibroblast
[6] = molecular target: T2, Peroxisome proliferator-activated receptor gamma (Homo sapiens) (UniProt P37231); experiment: Transactivation of human PPARgamma ligand binding domain transfected in mouse embryo fibroblasts assessed as renilla luciferase activity at 10 uM by luminometry relative to 1 uM rosiglitazone
T2 sequence (whole entry): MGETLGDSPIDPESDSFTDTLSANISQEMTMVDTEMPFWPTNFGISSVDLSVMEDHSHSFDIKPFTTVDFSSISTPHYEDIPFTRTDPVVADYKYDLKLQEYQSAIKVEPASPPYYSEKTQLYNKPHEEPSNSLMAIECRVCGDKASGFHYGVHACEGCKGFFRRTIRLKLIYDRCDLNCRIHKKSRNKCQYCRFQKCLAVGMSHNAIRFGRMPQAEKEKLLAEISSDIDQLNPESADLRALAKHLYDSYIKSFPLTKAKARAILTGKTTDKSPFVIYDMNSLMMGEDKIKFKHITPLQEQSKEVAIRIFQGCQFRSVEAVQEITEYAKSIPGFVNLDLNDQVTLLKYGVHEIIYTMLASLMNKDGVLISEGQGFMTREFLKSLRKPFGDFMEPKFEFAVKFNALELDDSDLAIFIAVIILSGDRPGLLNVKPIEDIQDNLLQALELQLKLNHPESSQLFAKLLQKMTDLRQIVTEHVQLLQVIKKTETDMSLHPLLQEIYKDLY

[7] = molecular target: Free fatty acid receptor 2 (Homo sapiens) (UniProt O15552); experiment: Agonist activity at human GPR43 in HEK293 cells
Chain of Free fatty acid receptor 2 (Homo sapiens) (O15552 whole entry, looked up, the tested form may be a part): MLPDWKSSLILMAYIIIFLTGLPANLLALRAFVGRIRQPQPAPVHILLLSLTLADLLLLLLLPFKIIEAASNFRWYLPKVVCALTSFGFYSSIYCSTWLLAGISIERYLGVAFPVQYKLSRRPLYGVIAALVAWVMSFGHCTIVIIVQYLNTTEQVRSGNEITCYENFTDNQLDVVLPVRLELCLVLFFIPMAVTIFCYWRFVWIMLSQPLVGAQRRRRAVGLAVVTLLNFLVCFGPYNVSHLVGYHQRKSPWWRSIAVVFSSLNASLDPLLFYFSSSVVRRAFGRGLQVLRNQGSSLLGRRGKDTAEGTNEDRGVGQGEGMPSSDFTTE

[8] = molecular target: T2, Peroxisome proliferator-activated receptor gamma (Homo sapiens); experiment: Transactivation of human PPARgamma ligand binding domain transfected in mouse embryo fibroblasts assessed as renilla luciferase activity at 1 uM after 18 hrs by luminometry relative to 1 uM rosiglitazone
[9] = test system: INS-1E; experiment: Induction of 2.8 mM glucose-stimulated insulin secretion in rat INS-1E cells at 10 uM after 1 hr by radioimmunoassay; assay type: functional, cell-based
[10] = molecular target: T1, Free fatty acid receptor 1; experiment: Agonist activity at human FFA1 transfected in 1321N1 cells under serum-free condition up to 1 hr by dynamic mass redistribution optical biosensor assay; assay type: functional, cell-based
How it was run: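 hFFA1-transfected 1321N1 cells were exposed to a range of agonist concentrations. Label-free dynamic mass redistribution was tracked over time as the resonant wavelength shift (pm), a read-out of receptor activation. pEC50 was taken from concentration-response curves of this signal.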

[11] = Induction of 12 mM glucose-stimulated insulin secretion in rat INS-1E cells at 10 uM after 1 hr by radioimmunoassay; assay type: functional
[12] = molecular target: T2, Peroxisome proliferator-activated receptor gamma (Homo sapiens); experiment: Transactivation of human PPARgamma ligand binding domain transfected in mouse embryo fibroblasts at 100 uM after 18 hrs analyzed by photinus and renilla luciferase activity by luminometry relative to 1 uM rosiglitazone

Efficacy [1] [%] | EC50 [2] [nM] | fold change (FC) [3] | Activity [4] | Activity [6] [%] | Activity [7] | Activity [8] | Activity [10] | Activity [12] [%] | Compound | Activity [5] | Activity [9] | Activity [11] [%]
97 | 1070 | > 100 | inactive | 15 | inactive | inactive | – | – | O=C(O)CCc1ccc(NCc2ccccc2-c2ccccc2)cc1 | Toxic | – | –
114 | – | > 100 | inactive | – | inactive | inactive | Active | 86 | Cc1ccccc1-c1cccc(CNc2ccc(CCC(=O)O)cc2)c1 | – | inactive | 55
